Measurements taken from ChEMBL document CHEMBL4689842, “EUbOPEN Chemogenomics Library wave 1” (2021).

System: HEK-293T
Experiment: Multiplex assay against HEK293T;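 as to Population Tubulin-Different-Phenotype (%): share of the cells with healthy nuclei that show this phenotype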
Format: toxicity, cell-based
Conditions: human
Summary of the method: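 Live cells were stained at seeding with Hoechst33342, BioTracker Green Microtubule Cytoskeleton Dye, MitoTracker Red and Annexin V Alexa Fluor 680, then imaged on a CQ1 microscope at 37°C and 5% CO2 after compound addition. CellPathfinder machine-learning gating split cells into Hoechst high-intensity objects or normal cells. Normal cells were split into healthy, pyknosed or fragmented nuclei, and pyknosed cells into mitotic or apoptotic. Tubulin, mitochondrial-mass and membrane-permeability phenotypes are per cents of healthy-nucleus cells.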

[1] = 12 h, 1 µM, compound concentration 1 uM, replicate 1
[2] = 12 h, 1 µM, compound concentration 1 uM, replicate 2
[3] = 12 h, 10 µM, compound concentration 10 uM, replicate 1
[4] = 12 h, 10 µM, compound concentration 10 uM, replicate 2
[5] = 24 h, 1 µM, compound concentration 1 uM, replicate 1
[6] = 24 h, 1 µM, compound concentration 1 uM, replicate 2
[7] = 24 h, 10 µM, compound concentration 10 uM, replicate 1
[8] = 24 h, 10 µM, compound concentration 10 uM, replicate 2

Question: Which “Population Apoptotic (%)” value [1] does the source give for `Cl.Cn1c2c(c3ccc(Cl)c(Cl)c31)C(C#N)C1(CCNCC1)NC2=O` (configuration not stated) here?
Answer: 17%

Question: And the “Population Fragmented Nuclei (%)” value [1]?
Answer: 13%

Question: What about the “Population Healthy Nuclei (%)” value [1] of the same compound?
Answer: 66%

Question: What about the “Population Hoechst High Intensity Objects (%)” value [1] of the same compound?
Answer: 10%

Question: And the “Population Membrane Permeable-Phenotype (%)” value [1]?
Answer: 8%

Question: What about the “Population Mitochondria Different-Phenotype (%)” value [1] of the same compound?
Answer: 6%

Question: What about the “Population Mitotic Cells (%)” value [1] of the same compound?
Answer: 82%

Question: And the “Population Normal (%)” value [1]?
Answer: 89%

Question: What about the “Population Pyknosed Nuclei (%)” value [1] of the same compound?
Answer: 19%

Question: What about the “Population Tubulin-Different-Phenotype (%)” value [1] of the same compound?
Answer: 10%

Question: What about the “Total Cell Count” value [1] of the same compound?
Answer: 650

Question: And the “Population Apoptotic (%)” value [2]?
Answer: 2%

Question: And the “Population Fragmented Nuclei (%)” value [2]?
Answer: 6%

Question: What about the “Population Healthy Nuclei (%)” value [2] of the same compound?
Answer: 87%

Question: What about the “Population Hoechst High Intensity Objects (%)” value [2] of the same compound?
Answer: 3%

Question: What about the “Population Membrane Permeable-Phenotype (%)” value [2] of the same compound?
Answer: 3%

Question: And the “Population Mitochondria Different-Phenotype (%)” value [2]?
Answer: 7%

Question: And the “Population Mitotic Cells (%)” value [2]?
Answer: 97%

Question: What about the “Population Normal (%)” value [2] of the same compound?
Answer: 96%

Question: And the “Population Pyknosed Nuclei (%)” value [2]?
Answer: 5%

Question: And the “Total Cell Count” value [2]?
Answer: 1592

Question: What about the “Population Apoptotic (%)” value [3] of the same compound?
Answer: 24%

Question: And the “Population Fragmented Nuclei (%)” value [3]?
Answer: 16%

Question: What about the “Population Healthy Nuclei (%)” value [3] of the same compound?
Answer: 30%

Question: And the “Population Hoechst High Intensity Objects (%)” value [3]?
Answer: 20%

Question: What about the “Population Membrane Permeable-Phenotype (%)” value [3] of the same compound?
Answer: 23%

Question: And the “Population Mitochondria Different-Phenotype (%)” value [3]?
Answer: 14%

Question: And the “Population Mitotic Cells (%)” value [3]?
Answer: 75%

Question: What about the “Population Normal (%)” value [3] of the same compound?
Answer: 79%

Question: What about the “Population Pyknosed Nuclei (%)” value [3] of the same compound?
Answer: 52%

Question: What about the “Population Tubulin-Different-Phenotype (%)” value [3] of the same compound?
Answer: 76%

Question: What about the “Total Cell Count” value [3] of the same compound?
Answer: 698

Question: And the “Population Apoptotic (%)” value [4]?
Answer: 17%

Question: What about the “Population Fragmented Nuclei (%)” value [4] of the same compound?
Answer: 3%

Question: And the “Population Healthy Nuclei (%)” value [4]?
Answer: 74%

Question: What about the “Population Hoechst High Intensity Objects (%)” value [4] of the same compound?
Answer: 4%

Question: And the “Population Membrane Permeable-Phenotype (%)” value [4]?
Answer: 24%

Question: And the “Population Mitochondria Different-Phenotype (%)” value [4]?
Answer: 25%

Question: And the “Population Mitotic Cells (%)” value [4]?
Answer: 82%

Question: And the “Population Normal (%)” value [4]?
Answer: 95%

Question: And the “Population Pyknosed Nuclei (%)” value [4]?
Answer: 22%

Question: And the “Population Tubulin-Different-Phenotype (%)” value [4]?
Answer: 95%

Question: What about the “Total Cell Count” value [4] of the same compound?
Answer: 983

Question: What about the “Population Apoptotic (%)” value [5] of the same compound?
Answer: 16%

Question: And the “Population Fragmented Nuclei (%)” value [5]?
Answer: 11%

Question: What about the “Population Healthy Nuclei (%)” value [5] of the same compound?
Answer: 77%

Question: What about the “Population Hoechst High Intensity Objects (%)” value [5] of the same compound?
Answer: 7%

Question: And the “Population Membrane Permeable-Phenotype (%)” value [5]?
Answer: 17%

Question: What about the “Population Mitochondria Different-Phenotype (%)” value [5] of the same compound?
Answer: 5%

Question: What about the “Population Mitotic Cells (%)” value [5] of the same compound?
Answer: 83%

Question: What about the “Population Normal (%)” value [5] of the same compound?
Answer: 92%

Question: And the “Population Pyknosed Nuclei (%)” value [5]?
Answer: 10%

Question: What about the “Population Tubulin-Different-Phenotype (%)” value [5] of the same compound?
Answer: 17%

Question: And the “Total Cell Count” value [5]?
Answer: 747

Question: What about the “Population Apoptotic (%)” value [6] of the same compound?
Answer: 5%

Question: And the “Population Fragmented Nuclei (%)” value [6]?
Answer: 24%

Question: What about the “Population Healthy Nuclei (%)” value [6] of the same compound?
Answer: 72%

Question: What about the “Population Hoechst High Intensity Objects (%)” value [6] of the same compound?
Answer: 3%

Question: What about the “Population Membrane Permeable-Phenotype (%)” value [6] of the same compound?
Answer: 7%

Question: And the “Population Mitochondria Different-Phenotype (%)” value [6]?
Answer: 1%

Question: What about the “Population Mitotic Cells (%)” value [6] of the same compound?
Answer: 94%

Question: And the “Population Normal (%)” value [6]?
Answer: 96%

Question: What about the “Population Pyknosed Nuclei (%)” value [6] of the same compound?
Answer: 2%

Question: And the “Population Tubulin-Different-Phenotype (%)” value [6]?
Answer: 11%

Question: What about the “Total Cell Count” value [6] of the same compound?
Answer: 2758

Question: What about the “Population Apoptotic (%)” value [7] of the same compound?
Answer: 25%

Question: What about the “Population Fragmented Nuclei (%)” value [7] of the same compound?
Answer: 19%

Question: And the “Population Healthy Nuclei (%)” value [7]?
Answer: 32%

Question: And the “Population Hoechst High Intensity Objects (%)” value [7]?
Answer: 19%

Question: And the “Population Membrane Permeable-Phenotype (%)” value [7]?
Answer: 16%

Question: What about the “Population Mitochondria Different-Phenotype (%)” value [7] of the same compound?
Answer: 22%

Question: What about the “Population Mitotic Cells (%)” value [7] of the same compound?
Answer: 74%

Question: What about the “Population Normal (%)” value [7] of the same compound?
Answer: 80%

Question: And the “Population Pyknosed Nuclei (%)” value [7]?
Answer: 47%

Question: What about the “Population Tubulin-Different-Phenotype (%)” value [7] of the same compound?
Answer: 86%

Question: What about the “Total Cell Count” value [7] of the same compound?
Answer: 669

Question: What about the “Population Apoptotic (%)” value [8] of the same compound?
Answer: 12%

Question: And the “Population Fragmented Nuclei (%)” value [8]?
Answer: 5%

Question: What about the “Population Healthy Nuclei (%)” value [8] of the same compound?
Answer: 81%

Question: And the “Population Hoechst High Intensity Objects (%)” value [8]?
Answer: 9%

Question: And the “Population Membrane Permeable-Phenotype (%)” value [8]?
Answer: 13%

Question: What about the “Population Mitochondria Different-Phenotype (%)” value [8] of the same compound?
Answer: 25%

Question: And the “Population Mitotic Cells (%)” value [8]?
Answer: 87%

Question: What about the “Population Normal (%)” value [8] of the same compound?
Answer: 91%

Question: And the “Population Pyknosed Nuclei (%)” value [8]?
Answer: 13%

Question: What about the “Population Tubulin-Different-Phenotype (%)” value [8] of the same compound?
Answer: 94%

Question: What about the “Total Cell Count” value [8] of the same compound?
Answer: 1033
